Measured values published in ChEMBL document CHEMBL3286372, “Design, synthesis and structure-activity relationship of novel semi-synthetic flavonoids as antiproliferative agents” (2014).

Columns and labels:
Mus musculus [1] = experiment: Increase in GSK-3beta level in tumor of BALB mouse allografted with mouse EAC cells at 3 mg/kg, ip for 5 days by competitive ELISA relative to control; format: functional, Ehrlich; conditions: route intraperitoneal
In short: (§1)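 Female BALB mice bearing subcutaneous EAC tumours (2×10^5 cells in left hind leg, grown 2 wk). Dosed i.p. daily for 5 days; controls received saline. Excised tumours washed in cold saline and homogenised at 10% in PBS. GSK-3β measured by competitive ELISA, samples in duplicate. Change versus untreated controls, mean ± SEM, n = 6.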

HT-29 = experiment: Growth inhibition of human HT-29 cells at 10 uM after 48 hrs by sulforhodamine B assay relative to control; format: functional; conditions: HT-29, 48 h, read-out: GI
In short: (§2)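 NCI-60 primary screen at a single dose of 10 µM with 48 h continuous exposure. Growth or viability read by sulforhodamine B protein staining and expressed as percent growth inhibition versus untreated cells.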

Mus musculus [2] = experiment: Increase in GSK-3beta level in tumor of BALB mouse allografted with mouse EAC cells at 6 mg/kg, ip for 5 days by competitive ELISA relative to control; format: functional, Ehrlich; conditions: route intraperitoneal; in short: as §1
Ehrlich [3] = experiment: Antitumor activity against mouse EAC cells allografted in BALB mouse assessed as tumor growth inhibition at 3 mg/kg, ip for 5 days relative to control; format: functional; conditions: 120 h, route intraperitoneal, read-out: TGI
In short: (§3)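 Female BALB mice; Ehrlich ascites carcinoma cells, 2×10^5 cells/mouse in 0.2 ml saline, injected s.c. into the left hind leg and grown 2 wk. Daily i.p. saline (control), 3 or 6 mg/kg for 5 days. Caliper size V = 0.4×a(b)^2, taken just before the first dose and 24 h after the last. Mean ± SEM, n = 6; ANOVA with Tukey-Kramer.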

[4] = Growth inhibition of human UACC257 cells at 10 uM after 48 hrs by sulforhodamine B assay relative to control; format: functional; conditions: UACC-257, 48 h, read-out: GI
In short: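 NCI-60 primary single-dose screen at 10 µM with continuous 48 h exposure. Cell viability/growth read by sulforhodamine B protein staining. Reported as percent growth inhibition relative to untreated cells.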

Mus musculus [5] = experiment: Decrease in cyclin D1 level in tumor of BALB mouse allografted with mouse EAC cells at 3 mg/kg, ip for 5 days competitive ELISA relative to control; format: functional, Ehrlich; parameters: scale not given: the % may be the effect or the level left; conditions: route intraperitoneal
In short: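 Mice bearing s.c. Ehrlich tumours (2×10^5 EAC cells, grown 2 wk) were given daily i.p. saline, 3 or 6 mg/kg for 5 days. Tumours were excised, washed in cold saline and blotted, and a 10% homogenate was made in phosphate buffered saline. Cyclin D1 was measured by competitive ELISA with samples in duplicate. Mean ± SEM, n = 6.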

[6] = Growth inhibition of human HCT15 cells at 10 uM after 48 hrs by sulforhodamine B assay relative to control; format: functional; conditions: HCT-15, 48 h, read-out: GI; in short: as §2
786-0 = experiment: Growth inhibition of human 786-0 cells at 10 uM after 48 hrs by sulforhodamine B assay relative to control; format: functional; conditions: 786-0, 48 h, read-out: GI; in short: as §2
M14 = experiment: Growth inhibition of human M14 cells at 10 uM after 48 hrs by sulforhodamine B assay relative to control; format: functional; conditions: M14, 48 h, read-out: GI; in short: as §2
K562 = experiment: Growth inhibition of human K562 cells at 10 uM after 48 hrs by sulforhodamine B assay relative to control; format: functional; conditions: K562, 48 h, read-out: GI; in short: as §2
Ehrlich [7] = experiment: Antitumor activity against mouse EAC cells allografted in ip dosed BALB mouse assessed as tumor growth inhibition administered for 5 days; format: functional, organism-based; in short: as §3
[8] = Growth inhibition of human RXF393 cells at 10 uM after 48 hrs by sulforhodamine B assay relative to control; format: functional; conditions: RXF 393, 48 h, read-out: GI
In short: (§4)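 NCI-60 primary screen at a single 10 µM dose. Continuous 48 h exposure, with growth or viability estimated by sulforhodamine B protein staining. Reported as percent growth inhibition of treated cells relative to untreated growth.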

SF-268 = experiment: Growth inhibition of human SF268 cells at 10 uM after 48 hrs by sulforhodamine B assay relative to control; format: functional; conditions: SF-268, 48 h, read-out: GI; in short: as §4

SMILES: COc1c2occc2c(OC)c2c(=O)c(CN3CCOCC3)c(/C=C/c3ccc(N(C)C)cc3)oc12
- Activity (Mus musculus [1]): 101.5%
- inhibition of growth at 10 µM (HT-29): 82%
- Activity (Mus musculus [2]): 197.2%
- inhibition in vivo at 3 mg/kg (Ehrlich [3]): 62.1%
- inhibition of growth at 10 µM [4]: 76%
- Activity (Mus musculus [5]): 40.6%
- inhibition of growth at 10 µM [6]: 67%
- inhibition of growth at 10 µM (786-0): 95%
- inhibition of growth at 10 µM (M14): 63%
- inhibition of growth at 10 µM (K562): 84%
- TGI (Ehrlich [7]): Dose-dependent effect

SMILES: C=CCc1c2c(c(OC)c3ccoc13)C(=O)/C(=C/c1ccccc1OC)O2
- inhibition of growth at 10 µM [8]: 75%

SMILES: COc1c2occc2c(OC)c2c(=O)c(CN3CCOCC3)c(/C=C/c3ccc(Cl)cc3)oc12
- inhibition of growth at 10 µM (SF-268): 67%
